Active and inactive are the calls of the source. No cut-off for these calls is given here.
Tests used:
Leishmania major = assay: Antileishmanial activity against Leishmania major (MHOM/IL/80/Friedlin) promastigotes assessed as reduction in parasite growth incubated for 72 hrs by MTT assay; type: functional, organism-based
Method in brief: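 L. major Friedlin promastigotes, 1×10^6/mL in modified RPMI-1640 with 10% hiFBS, exposed to increasing compound concentrations for 72 h at 28 °C; proliferation read by MTT; IC50 from four-parameter logistic fit versus untreated controls.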

Trypanosoma brucei = assay: Antitrypanosomal activity against Trypanosoma brucei incubated for 72 hrs by alamar blue dye based fluorimetry analysis; type: functional, organism-based
Method in brief: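 Bloodstream-form T. brucei S16 (Lister 427, MiTat 1.2), 1×10^3 per well in HMI-9 with 20% hiFBS, exposed to increasing compound concentrations for 72 h at 37 °C, 5% CO2. Resazurin then added for 4 h, cells lysed with SDS, fluorescence read at ex 550/em 590 nm. IC50 from four-parameter logistic fit; three independent runs, each in triplicate.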

[1] = Selectivity index, ratio of IC50 for human MRC5 cells to IC50 for human HT-29 cells; type: toxicity; settings: MRC5 cells versus HT-29 cells, read-out: Selectivity Index
Method in brief: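 Selectivity index: MRC-5 IC50 divided by HT-29 IC50.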

[2] = Drug uptake in human HT-29 cells at 10 uM incubated for 2 hrs by fluorescence based multiplate reader method; type: ADME, cell-based; settings: ht-29, 2 h
Method in brief: (§1)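 225,000 trypsinized cells incubated with 10 μM compound in 0.75 mL medium for 2 h at 37 °C; washed three times with PBS, lysed in 3% SDS and sonicated. NDI fluorescence read at ex 485/em 535 nm, quantified against a calibration curve in cell lysate and normalized to BCA protein. Reported as % of compound added.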

Quadruplex DNA [3] = assay: Binding affinity to parallel G-quadruplex DNA TGGGGT TGGGGT TGGGGT TGGGGT (unknown origin) by mass spectrometric analysis; type: nucleic-acid assay
Method in brief: (§2)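 Native ESI-FTICR MS in negative ion mode under soft conditions, in 100 mM ammonium acetate; DNA at 5 μM with ligand at 10 μM.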

HT-29 = assay: Cytotoxicity against human HT-29 cells assessed as reduction in cell viability incubated for 48 hrs by MTT assay; type: functional, cell-based; settings: HT-29, 48 h
Method in brief: (§3)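 MTT assay: 5×10^3 cells per well in DMEM with 10% hiFBS (4.5 g/L glucose for HT-29, 1 g/L for MRC-5), exposed to increasing compound concentrations for 48 h at 37 °C. MTT added for 4 h, formazan dissolved in DMSO, absorbance read at 575 nm. IC50 from four-parameter logistic fit.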

[4] = Drug localization in cytoplasm of Trypanosoma brucei at 5 uM incubated for 30 to 120 mins by DAPI staining based fluorescence microscopic analysis; type: ADME, subcellular; settings: time 30-120 min
Method in brief: (§4)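 T. brucei at 1×10^7/mL exposed to 5 μM compound in FBS-free medium for 30 and 120 min at 37 °C; fixed in cold 4% paraformaldehyde, DAPI-stained and imaged by widefield microscopy. Compound excited with the 542–566 filter and emission collected at 578–610 nm.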

Quadruplex DNA [5] = assay: Binding affinity to human G-quadruplex telomeric DNA F21T (5'-duplex GGG TTAGGG TTAGGG TTAGGG-3') by mass spectrometric analysis; type: nucleic-acid assay; method in brief: as §2
[6] = Drug uptake in human MRC5 cells at 10 uM incubated for 2 hrs by fluorescence based multiplate reader method; type: ADME, cell-based; settings: mrc5, 2 h; method in brief: as §1
[7] = Selectivity index, ratio of IC50 for cytotoxicity against human MRC5 cells to IC50 for antileishmanial activity against Leishmania major (MHOM/IL/80/Friedlin) promastigotes; type: toxicity, cell-based; settings: read-out: Selectivity Index
Method in brief: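 Selectivity index: MRC-5 IC50 divided by L. major promastigote IC50.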

[8] = Drug uptake in Trypanosoma brucei at 10 uM incubated for 2 hrs by fluorescence based multiplate reader method; type: ADME
[9] = Selectivity index, ratio of IC50 for cytotoxicity against human MRC5 cells to IC50 for antitrypanosomal activity against Trypanosoma brucei; type: toxicity, cell-based; settings: MRC5 cells versus Trypanosoma brucei, read-out: Selectivity Index
Method in brief: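 Selectivity index: MRC-5 IC50 divided by T. brucei IC50.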

[10] = Drug localization in nucleus of human HT-29 cells at 25 uM incubated for 30 to 120 mins by DAPI staining based fluorescence microscopic analysis; type: ADME, subcellular; settings: ht-29, 25 µM, time 30-120 min
Method in brief: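 HT-29 cells grown 24 h on coverslips in FBS-free medium, then exposed to 25 μM compound for 30 or 120 min at 37 °C. Mounted in DAPI medium and imaged by widefield fluorescence microscopy; compound emission collected at 578–610 nm, DAPI at 437–474 nm.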

Quadruplex DNA [11] = assay: Binding affinity to human G-quadruplex telomeric DNA F21T (5'-duplex GGG TTAGGG TTAGGG TTAGGG-3') assessed as change in melting temperature at 1 uM incubated for 5 min by FRET assay; type: nucleic-acid assay
Method in brief: (§5)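 Fluorescently labelled oligonucleotide annealed (95 °C, 5 min) in 10 mM lithium cacodylate/90 mM LiCl, pH 7.2; 0.2 μM final, with or without ligand. Held 5 min at 25 °C, then heated 0.5 °C/min to 95 °C. Tm taken at normalized signal 0.5; ΔTm = Tm with ligand minus Tm without. Tested in duplicate.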

[12] = Cytotoxicity against human MRC5 cells assessed as reduction in cell viability incubated for 48 hrs by MTT assay; type: toxicity, cell-based; method in brief: as §3
[13] = Drug localization in nucleus of Trypanosoma brucei at 5 uM incubated for 30 to 120 mins by DAPI staining based fluorescence microscopic analysis; type: ADME, subcellular; settings: time 30-120 min; method in brief: as §4
Quadruplex DNA [14] = assay: Binding affinity to human G-quadruplex telomeric DNA F21T (5'-duplex GGG TTAGGG TTAGGG TTAGGG-3') assessed as change in melting temperature at 2 uM incubated for 5 min by FRET assay; type: nucleic-acid assay; method in brief: as §5

Row | Compound | IC50 (Trypanosoma brucei) [nM] | Drug uptake [2] [%] | Activity (Quadruplex DNA [3]) | Drug uptake [4] | Activity (Quadruplex DNA [5]) | Drug uptake [6] [%] | Drug uptake [8] [%] | Drug uptake [10] | ΔTm (Quadruplex DNA [11]) [°C] | Drug uptake [13] | ΔTm (Quadruplex DNA [14]) [°C] | IC50 (Leishmania major) [nM] | selectivity ratio [1] | IC50 (HT-29) [nM] | selectivity ratio [7] | selectivity ratio [9] | IC50 at 48 h [12] [nM]
1 | O=C1c2ccc3c4c(c(NCc5cn(CCS[C@@H]6O[C@H](CO)[C@@H](O[C@H]7O[C@H](CO)[C@@H](O)[C@H](O)[C@H]7O)[C@H](O)[C@H]6O)nn5)cc(c24)C(=O)N1CCN1CCOCC1)C(=O)N(CCN1CCOCC1)C3=O | 3040 | 3.5 | – | – | – | 3.3 | 6.7 | – | – | – | – | > 50000 | > 3.6 | 13700 | – | > 16 | > 50000
2 | CN(C)CCCN1C(=O)c2ccc3c4c(c(NCc5cn(CCO[C@@H]6O[C@H](CO)[C@H](O)[C@H](O)[C@H]6O)nn5)cc(c24)C1=O)C(=O)N(CCCN(C)C)C3=O | 50 | – | Active | – | Active | – | – | – | 10 | – | – | 13900 | 3.9 | 500 | 0.14 | 38.8 | 1940
3 | CN(C)CCCN1C(=O)c2ccc3c4c(c(NCc5cn(CCS[C@@H]6O[C@H](CO)[C@@H](O)[C@H](O)[C@H]6O)nn5)cc(c24)C1=O)C(=O)N(CCCN(C)C)C3=O | 50 | – | – | – | – | – | – | – | – | – | – | 1380 | 3.7 | 750 | 2 | 55 | 2750
4 | CN(C)CCCN1C(=O)c2ccc3c4c(c(NCc5cn(CCO[C@@H]6O[C@H](CO)[C@@H](O[C@H]7O[C@H](CO)[C@@H](O)[C@H](O)[C@H]7O)[C@H](O)[C@H]6O)nn5)cc(c24)C1=O)C(=O)N(CCCN(C)C)C3=O | 60 | 20.9 | – | Active | – | 25.5 | 7 | Active | 10 | Active | – | 800 | 3.8 | 480 | 2.3 | 30 | 1800
5 | O=C1c2ccc3c4c(c(NCc5cn(CCO[C@@H]6O[C@H](CO)[C@H](O)[C@H](O)[C@H]6O)nn5)cc(c24)C(=O)N1CCN1CCOCC1)C(=O)N(CCN1CCOCC1)C3=O | 150 | – | – | – | – | – | 5.4 | – | 1 | – | 5 | 27500 | 2.9 | 3600 | 0.38 | 69.3 | 10400
6 | CN(C)CCCN1C(=O)c2ccc3c4c(c(NCc5cn(CCS[C@H]6O[C@H](CO)[C@@H](O)[C@H](O)[C@@H]6O)nn5)cc(c24)C1=O)C(=O)N(CCCN(C)C)C3=O | 80 | – | – | – | – | – | 6.1 | – | – | – | – | 1520 | 3.2 | 880 | 1.8 | 34.7 | 2780
7 | CN(C)CCCN1C(=O)c2ccc3c4c(c(NCc5cn(CCO[C@H]6O[C@H](CO)[C@@H](O)[C@H](O)[C@@H]6O)nn5)cc(c24)C1=O)C(=O)N(CCCN(C)C)C3=O | 50 | – | – | – | – | – | 8.1 | – | – | – | – | 300 | 2.2 | 430 | 3.2 | 19 | 950
8 | O=C1c2ccc3c4c(c(NCc5cn(CCS[C@H]6O[C@H](CO)[C@@H](O)[C@H](O)[C@@H]6O)nn5)cc(c24)C(=O)N1CCN1CCOCC1)C(=O)N(CCN1CCOCC1)C3=O | 730 | – | – | – | – | – | 3.2 | – | – | – | – | 21700 | 6.7 | 3390 | 1.1 | 31 | 22600
9 | O=C1c2ccc3c4c(c(NCc5cn(CCO[C@@H]6O[C@H](CO)[C@@H](O)[C@H](O)[C@H]6O)nn5)cc(c24)C(=O)N1CCN1CCOCC1)C(=O)N(CCN1CCOCC1)C3=O | 310 | – | – | – | – | – | – | – | – | – | – | 10500 | 4.5 | 1750 | 0.7 | 25.3 | 7860
10 | O=C1c2ccc3c4c(c(NCc5cn(CCO[C@@H]6O[C@H](CO)[C@@H](O[C@H]7O[C@H](CO)[C@@H](O)[C@H](O)[C@H]7O)[C@H](O)[C@H]6O)nn5)cc(c24)C(=O)N1CCN1CCOCC1)C(=O)N(CCN1CCOCC1)C3=O | 3320 | 3.2 | – | – | – | 0.8 | 6.1 | – | – | – | – | > 50000 | > 3.8 | 13000 | – | > 15 | > 50000

Further molecules by falling IC50 (Trypanosoma brucei), results first:

Row | IC50 (Trypanosoma brucei) [nM] | Drug uptake [2] [%] | Activity (Quadruplex DNA [3]) | Drug uptake [4] | Activity (Quadruplex DNA [5]) | Drug uptake [6] [%] | Drug uptake [8] [%] | Drug uptake [10] | ΔTm (Quadruplex DNA [11]) [°C] | Drug uptake [13] | ΔTm (Quadruplex DNA [14]) [°C] | Compound | IC50 (Leishmania major) [nM] | selectivity ratio [1] | IC50 (HT-29) [nM] | selectivity ratio [7] | selectivity ratio [9] | IC50 at 48 h [12] [nM]
11 | 2100 | – | – | – | – | – | 4.2 | – | – | – | – | O=C1c2ccc3c4c(c(NCc5cn(CCO[C@H]6O[C@H](CO)[C@@H](O)[C@H](O)[C@@H]6O)nn5)cc(c24)C(=O)N1CCN1CCOCC1)C(=O)N(CCN1CCOCC1)C3=O | > 50000 | 3.6 | 8520 | – | 14.5 | 30500
12 | 1180 | – | – | – | – | – | – | – | – | – | – | O=C1c2ccc3c4c(c(NCc5cn(CCS[C@@H]6O[C@H](CO)[C@@H](O)[C@H](O)[C@H]6O)nn5)cc(c24)C(=O)N1CCN1CCOCC1)C(=O)N(CCN1CCOCC1)C3=O | 30200 | 1.2 | 28900 | 1.2 | 30.3 | 35700
13 | 80 | – | – | – | – | – | – | – | – | – | – | CN(C)CCCN1C(=O)c2ccc3c4c(c(NCc5cn(CCO[C@@H]6O[C@H](CO)[C@@H](O)[C@H](O)[C@H]6O)nn5)cc(c24)C1=O)C(=O)N(CCCN(C)C)C3=O | 790 | 2 | 460 | 1.2 | 11.5 | 920
14 | 60 | 23.1 | Active | Active | Active | 20.7 | 4.3 | Active | 10 | Active | – | CN(C)CCCN1C(=O)c2ccc3c4c(c(NCc5cn(CCS[C@@H]6O[C@H](CO)[C@@H](O[C@H]7O[C@H](CO)[C@@H](O)[C@H](O)[C@H]7O)[C@H](O)[C@H]6O)nn5)cc(c24)C1=O)C(=O)N(CCCN(C)C)C3=O | 510 | 9.8 | 300 | 5.7 | 49 | 2940
15 | 40 | – | Active | – | Active | – | – | – | 10 | – | – | CN(C)CCCN1C(=O)c2ccc3c4c(c(NCc5cn(CCS[C@@H]6O[C@H](CO)[C@H](O)[C@H](O)[C@H]6O)nn5)cc(c24)C1=O)C(=O)N(CCCN(C)C)C3=O | 740 | 4.4 | 350 | 2.1 | 38.7 | 1550

— ChEMBL document CHEMBL5154742, “Thiosugar naphthalene diimide conjugates: G-quadruplex ligands with antiparasitic and anticancer activity” (Eur J Med Chem, 2022)
